Test system: 4T1 mammary tumors
Type: in vivo, mouse (BALB/c)
Conditions: Alexa546-pHLIP i.v., time points 2, 4, 24, 48 h
Outline: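 Female BALB/c mice, s.c. 4T1 cells (8 × 10^5 cells/0.1 mL) in right flank; used at ~6 mm tumor diameter. Single tail-vein dose of 5 nmol (100 μL of 50 μM) Alexa546-labeled peptide in PBS. Necropsy at 2, 4, 24, 48 h; excised tumor, muscle, kidney, liver imaged immediately; mean fluorescence intensity quantified. Six mice per construct.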

| Sequence | Time postinjection of maximal renal fluorescence signal (kidney) | Time postinjection of maximum fluorescence signal in tumor (4T1 tumor) |
| --- | --- | --- |
| ACDDQNPWRAYLDLLFPTDTLLLDLLW [Var3] | 24 h | – |
| ACEEQNPWARYLEWLFPTETLLLEL [Var7] | – | 4 h |

— publication PMC4123937 (Molecular Pharmaceutics, 2014)
